Bioassay records from PubChem.
The list is not random: actives were taken first. Their share in the collection is about 2.3%.
ADAM10 inh: human ADAM10 inhibitors, primary screen, biochemical, QFRET, HTS. 370,000 compounds, 0.62% hits. recombinant ADAM10, EDANS/DABCYL FRET peptide cleavage, 3 h. inhibition, % at 7 µM;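 active = inhibition above a per-campaign cutoff equal to the mean of compounds falling between control-based bounds plus 3 SD, cut at about 20% in these data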;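 note: 0% = DMSO wells while the 100% control is not disclosed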
DDE Tn7 FP inh: inhibitors of Tn7 peptide binding to fibrin DD(E), primary screen, biochemical, fluorescence polarization, human fibrin, Tn7 probe; Fibrinogen beta chain (Homo sapiens), P02675; FP displacement of FITC-Tn7 peptide from fibrin DD(E); 0% = median of compound wells per plate; inhibition, % at 8.3 µM; 370,000 compounds, 0.13% hits; AID 720508, 2013;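 active = inhibition above the mean of compounds falling within the control limits plus 3 SD of them, cut at about 14% in these data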;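 note: 0% = plate median of compound wells and 100% = 10 µM Aha-Tn7 peptide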
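Assay system: Fibrin-DD(E) protein isolated from polymerized human fibrin clots; read-out basis: percent inhibition; medium: Tris/NaCl/CaCl2 buffer, pH 7.8; signal: FP measurement; incubation: 10 min plus 3 h, room temperature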
Tn6 DDE FP: inhibitors of Tn6 peptide binding to fibrin DD(E), primary screen, biochemical, fluorescence polarization, human fibrin, Tn6 probe. 370,000 compounds, 0.21% hits. Fibrin DD(E) TRITC-Tn6 fluorescence polarization displacement. inhibition, % at 8.3 µM. Fibrinogen beta chain (Homo sapiens), P02675;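 active = inhibition above a per-campaign cutoff: mean of compounds within control limits plus 3 SD, cut at about 15% in these data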;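 note: 0% = median of all compound wells on the plate and 100% = blocking peptide control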
ADAM17 inh: ADAM17 inhibitors, primary screen, biochemical, QFRET; Disintegrin and metalloproteinase domain-containing protein 17 (Homo sapiens), P78536; recombinant ADAM17, EDANS/DABCYL FRET peptide cleavage; inhibition, % at 6.95 µM; 370,000 compounds, 0.83% hits;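 active = inhibition above the mean of compounds lying between control limits plus 3 SD, set per campaign, cut at about 8.5% in these data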;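 note: 0% = DMSO-only wells as the low control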
PLC-beta3 inh: human PLC-beta3 inhibitors, primary screen, biochemical, fluorescence; 370,000 compounds, 0.18% hits; Purified PLC-beta3, fluorogenic substrate; inhibition, % at 12.2 µM; 1-phosphatidylinositol 4,5-bisphosphate phosphodiesterase beta-3 (Homo sapiens), Q01970; in the data active = inhibition above about 11%;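 note: 0% = median of compound wells on plate and 100% = full blocker control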
PLC-gamma1 inh: PLC-gamma1 enzyme inhibitors, primary screen, biochemical, fluorescence, purified enzyme; 1-phosphatidylinositol 4,5-bisphosphate phosphodiesterase gamma-1 (Homo sapiens), P19174; fluorogenic substrate; inhibition, % at 12.2 µM; 370,000 compounds, 0.84% hits; AID 720700, 2013
Target sequence (P19174 whole entry, looked up): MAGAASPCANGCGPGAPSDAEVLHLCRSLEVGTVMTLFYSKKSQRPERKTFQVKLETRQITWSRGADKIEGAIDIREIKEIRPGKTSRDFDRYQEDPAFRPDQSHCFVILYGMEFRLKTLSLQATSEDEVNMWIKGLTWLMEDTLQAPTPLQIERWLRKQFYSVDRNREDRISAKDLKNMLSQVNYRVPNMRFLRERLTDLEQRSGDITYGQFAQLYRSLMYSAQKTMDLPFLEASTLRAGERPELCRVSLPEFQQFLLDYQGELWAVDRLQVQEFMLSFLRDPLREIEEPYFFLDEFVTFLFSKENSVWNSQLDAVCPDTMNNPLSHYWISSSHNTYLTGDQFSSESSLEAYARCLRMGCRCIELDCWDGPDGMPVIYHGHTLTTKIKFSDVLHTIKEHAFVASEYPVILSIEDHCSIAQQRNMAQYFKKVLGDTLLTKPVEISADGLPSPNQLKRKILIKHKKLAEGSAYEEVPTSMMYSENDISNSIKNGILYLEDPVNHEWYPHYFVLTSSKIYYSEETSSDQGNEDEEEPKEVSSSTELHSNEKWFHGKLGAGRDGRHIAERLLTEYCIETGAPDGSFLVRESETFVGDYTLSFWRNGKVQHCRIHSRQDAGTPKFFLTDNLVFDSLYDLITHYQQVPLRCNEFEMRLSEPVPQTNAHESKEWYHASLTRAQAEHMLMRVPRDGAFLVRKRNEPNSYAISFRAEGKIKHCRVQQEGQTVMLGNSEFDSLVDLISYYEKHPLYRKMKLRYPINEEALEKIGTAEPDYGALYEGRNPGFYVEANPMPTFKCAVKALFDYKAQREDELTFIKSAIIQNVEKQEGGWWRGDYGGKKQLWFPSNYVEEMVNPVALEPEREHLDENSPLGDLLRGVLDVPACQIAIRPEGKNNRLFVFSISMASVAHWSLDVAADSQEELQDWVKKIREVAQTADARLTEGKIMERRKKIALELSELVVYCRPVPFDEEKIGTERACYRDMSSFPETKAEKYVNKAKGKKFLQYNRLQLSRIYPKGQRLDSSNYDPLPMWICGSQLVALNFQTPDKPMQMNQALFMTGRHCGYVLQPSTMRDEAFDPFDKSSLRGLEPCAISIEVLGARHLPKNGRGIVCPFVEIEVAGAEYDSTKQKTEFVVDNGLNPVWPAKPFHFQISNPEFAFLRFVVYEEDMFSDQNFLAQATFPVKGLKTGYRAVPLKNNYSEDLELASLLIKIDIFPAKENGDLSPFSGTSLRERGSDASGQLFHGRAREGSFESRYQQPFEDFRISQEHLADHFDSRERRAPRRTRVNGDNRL
PLCgamma1 ctr: PLC-gamma1 enzyme inhibitors, counter-screen for PLC-beta3 inhibitor project, biochemical, fluorescence. purified PLC-gamma1, fluorogenic substrate. shares compounds with PLC-gamma1 inh. AID 743258, 2014. 3,300 compounds, 3.1% hits. inhibition, % at 12.3 µM
PLCb3 confirm: PLC-beta3 inhibitor confirmation, biochemical, fluorescence, purified enzyme | shares compounds with PLC-gamma1 inh | fluorogenic substrate fluorescence | inhibition, % at 12.3 µM | 3,300 compounds, 1% hits; in the data active = inhibition above about 11%
* marks the source's active call; other numbers are inactive results; . = no result shown. Cut-off read from the data, not from the text of the source, unless noted: active = inhibition above about 9.5%; inactive = the rest.

SMILES | ADAM10 inh | DDE Tn7 FP inh | Tn6 DDE FP | ADAM17 inh | PLC-beta3 inh | PLC-gamma1 inh | PLCgamma1 ctr | PLCb3 confirm
COC(=O)[C@]12C[C@H](CC(=O)NCCc3ccccc3OC)C(=O)N(Cc3ccccc3)C1=C[C@H](C1CCCC1)O[C@@H]2C | 11 | 9 | -1 | 4 | -3 | 0 | . | .
O=C(c1cccc(S(=O)(=O)N2CCCCC2)c1)N1CCc2ccccc21 | 7 | -3 | -7 | 8 | 8 | 15* | -4 | -2
C[C@H](CO)N1C[C@H](C)[C@@H](CN(C)C(=O)c2ccccc2)OCc2cn(nn2)CCCC1=O | 11 | 2 | -4 | 2 | 11* | 4 | 1 | 5
CCN(C(=O)Cn1cnc2c(nc3n2CCCCC3)c1=O)c1cccc(Cl)c1 | 7 | -2 | -1 | 0 | 0 | 12* | -7 | -5
CCn1c(O)c(C2=NCCCC2)c2ccccc21 | 4 | 3 | 0 | 0 | 5 | 9.7* | 5 | 7
CS(=O)(=O)N(CC(=O)Nc1ccccc1C(=O)N1CCCC1)c1ccc2c(c1)OCO2 | 4 | -5 | 2 | 8 | 3 | 9.6* | 8 | 0
COc1ccc(-c2noc3c2-c2nc(-c4ccc(Br)cc4)sc2CC3)cc1 | -1 | -3 | 6 | 0 | 3 | 14* | -10 | -7
CC1(C)CC(=O)C=C(Nc2ccccc2NC(=O)c2cccc(F)c2F)C1 | -4 | 4 | 7 | -2 | 0 | -2 | . | .
COC(=O)C1=C(C)N(Cc2ccc(C(F)(F)F)cc2)C(=NCc2ccc(OC)cc2)NC1c1ccccc1C(F)(F)F (centres undefined) | 14 | -5 | -3 | 1 | 4 | 9.9* | -5 | -5
O=C1/C(=C/C=C/c2ccco2)SC(=S)N1NS(=O)(=O)c1ccccc1 | -21 | 3 | -2 | -11 | -53 | -9 | . | .
CCOC(=O)C1(C)CCN1C(=O)c1ccc(C)cc1 (centres undefined) | 7 | -7 | 3 | 7 | 16* | 9.8* | -2 | 2
NC(=O)C1CCCN(C(=O)c2ccc(Cl)cc2)C1 (centres undefined) | -3 | -1 | 0 | 0 | 6 | 2 | . | .
COc1ccc(C)cc1NC(=O)C(C)N(c1ccc(C)cc1)S(C)(=O)=O (centres undefined) | 0 | -2 | -7 | -2 | 1 | 0 | . | .
Cc1cc[n+](-c2[nH]c(=O)sc2/C=N/N=C(\[O-])c2ccncc2)cc1 | 18 | -7 | -11 | 7 | 3 | 11* | 2 | 7
CC(O)Cc1cn(CC(=O)N2CCN(C(=O)OC(C)(C)C)CC2)nn1 (centres undefined) | 6 | -4 | 4 | 7 | 8 | 13* | -8 | -2
CCn1c2ccccc2c2cc(NC(=O)COC(=O)c3cc(F)cc(F)c3)ccc21 | 1 | 9 | -3 | -1 | 0 | -2 | . | .
CCCOc1ccc(C2C(=O)N(C3CCCCC3)CC(=O)N2C2CC2)cc1OC (centres undefined) | -1 | -1 | 10 | -5 | -1 | 13* | -6 | -3
O=C(NN1C(=O)NC2(CCCCC2)C1=O)c1ccc(Cl)c(Cl)c1 | -2 | -1 | -7 | -5 | -11 | 12* | -9 | -7
